Rev-erbA mod – modulates human Rev-erb alpha binding to DNA | P20393 | AID 1259318 | Rev-erbα–FITC-DNA binding, fluorescence polarization, 90 min | actives 0.79% (n = 370,000) | activity, % at 10 µM;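 active means activity above about 14%, limit read from the data; passing the limit was not always enough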;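 further: 0% = DMSO wells with 35 nM protein and 100% = DMSO wells with 750 nM protein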
Target sequence (P20393 whole entry, looked up): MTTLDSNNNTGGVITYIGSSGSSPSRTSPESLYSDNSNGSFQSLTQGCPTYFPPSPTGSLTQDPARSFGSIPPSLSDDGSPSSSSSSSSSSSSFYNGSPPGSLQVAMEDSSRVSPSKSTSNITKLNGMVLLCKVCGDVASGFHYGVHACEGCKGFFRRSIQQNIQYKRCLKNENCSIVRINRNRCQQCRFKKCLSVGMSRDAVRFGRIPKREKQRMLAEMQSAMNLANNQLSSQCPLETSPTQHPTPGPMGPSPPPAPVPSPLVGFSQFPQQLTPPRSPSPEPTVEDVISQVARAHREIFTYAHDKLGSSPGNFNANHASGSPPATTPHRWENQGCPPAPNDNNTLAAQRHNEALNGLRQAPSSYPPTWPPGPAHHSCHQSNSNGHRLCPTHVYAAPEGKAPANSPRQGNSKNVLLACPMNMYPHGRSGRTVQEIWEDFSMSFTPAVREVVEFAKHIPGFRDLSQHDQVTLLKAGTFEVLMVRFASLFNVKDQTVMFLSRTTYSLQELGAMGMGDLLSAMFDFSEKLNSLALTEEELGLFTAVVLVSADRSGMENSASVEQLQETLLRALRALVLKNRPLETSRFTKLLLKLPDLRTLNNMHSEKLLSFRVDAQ
ARFGAP1 inh – rat ARFGAP1 inhibition; Q62848; Arfgap1-stimulated ARF1 GTP hydrolysis, GDP FP detection; inhibition, % at 16.5 µM; actives 0.26% (n = 360,000);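 active means inhibition above a per-plate limit, mean inhibition of low control wells plus 3 SD, cut at about 25% in these data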;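 further: 0% = DMSO wells with enzyme and 100% = wells lacking Arfgap1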
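System: truncated rat Arfgap1 GAP domain / Benchmarks: high control wells lacking Arfgap1, low control full reaction with DMSO / Times: compound-enzyme preincubation 20 min, reaction 120 min, detection 60 min, 25 °C / Repeats: one replicate per compound / Also added: human ARF1(Δ1-17)-GTP substrate / Measured by: Tracer-displacement fluorescence polarization with EDTA stop, 620/688 nm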
ASAP1 GAP inh – ASAP1 ArfGAP inhibition; Q9ULH1; ASAP1-stimulated ARF1 GTP hydrolysis, GDP FP detection; inhibition, % at 16.5 µM; actives 0.19% (n = 360,000); AID 624377; in the data active means inhibition above about 25%;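 further: 0% = vehicle with enzyme and substrate and 100% = no enzyme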
sPLA2-III inh – Inhibits HGIII-sPLA2 liposome hydrolysis, primary screen; Q9NZ20; QFRET BODIPY PC-A2 liposome hydrolysis, fluorescence; inhibition, % at 12.2 µM; actives 0.56% (n = 370,000); AID 743126;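 active means inhibition above mean plus 3 SD of compounds lying within the high and low control bounds, cut at about 19% in these data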;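 further: 0% = median of test compound wells and 100% = no enzyme DMSO wells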
MsrA act – activates bovine MsrA enzyme | purified bovine MsrA, absorbance read-out | activation, % at 10.6 µM | actives 0.3% (n = 360,000); in the data active means activation above about 7.5%;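 further: 0% = vehicle and 100% = reference activator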
MsrA inhibitor – inhibits bovine methionine sulfoxide reductase A. purified bovine MsrA, absorbance read-out. inhibition, % at 15.5 µM. actives 0.75% (n = 360,000). AID 651718;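 further: 0% = vehicle wells with enzyme and 100% = reference inhibitor wells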
MsrA inh confirm – bovine MsrA inhibition, confirmed; shares compounds with MsrA inhibitor; purified bovine MsrA, absorbance read-out; inhibition, % at 15.5 µM; actives 41% (n = 2,300); AID 651822;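 further: coupled to thioredoxin reductase with NADPH and selenocystamine and DMSO as substrate; 0% = vehicle only and 100% = full effect of reference inhibitor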
* = called active by the depositor; . = not tested or not shown. Only some compounds are listed: those with a hit (about 2.7% of all), similar ones and a draw of the others. Unless noted, no stated cut-off is given here; in the data, active means inhibition above about 4.5%; inactive means the rest.

SMILES | Rev-erbA mod | ARFGAP1 inh | ASAP1 GAP inh | sPLA2-III inh | MsrA act | MsrA inhibitor | MsrA inh confirm
COc1ccc(NC(=O)c2cc3c(=O)n4ccccc4nc3n2C)c(OC)c1 | 8 | -4 | -1 | 7 | -9 | 1 | .
O=C(O)c1ccc(Nc2nc(-c3ccccc3)nc3ccccc23)cc1 | 1 | 3 | 9 | -28 | -4 | 6.0* | 3
Cc1cc(CN(C)C(=O)CC2C(=O)NCCN2CC(c2ccccc2)c2ccccc2)on1 (centres undefined) | 0 | 3 | -1 | 1 | -1 | 2 | .
C[N+]1(C)CCN(CC(O)(c2ccccc2)C2CCCCC2)CC1 (centres undefined) | 3 | . | . | . | . | . | .
COC(=O)c1sccc1NC(=O)c1ccc2c(c1)OCO2 | -3 | 24 | 1 | 9 | -2 | 2 | .
COc1ccc(S[C@]2(C(=O)N3CCOCC3)CC(=O)N(c3ccsc3)[C@@H]2c2ccc(OC)cc2)cc1 | 2 | . | . | -5 | . | . | .
COc1ccc(C)cc1NC(=O)c1ccc2c(c1)C(=O)N(Cc1ccncc1)C2=O | -10 | -1 | 6 | 4 | -2 | 1 | .
COc1cc2oc(-c3ccc(O)cc3)cc(=O)c2c(OC)c1O | -1 | 17 | 20 | -2 | -5 | 7.1* | 3
CCOC(=O)C1CCN(CC(=O)c2ccc(O)c(C)c2O)CC1 | 6 | 1 | -5 | 5 | -9 | 4.7* | 4
O=C(CCSc1nnc2ccccn12)Nc1ccc(F)cc1 | -2 | -2 | -4 | 1 | -3 | 0 | .
O=S(=O)(c1ccc(NC(=S)NC23CC4CC(CC(C4)C2)C3)cc1)N1CCCCC1 | -5 | -4 | -10 | 0 | -1 | -1 | .
Cc1ccc(C2=N/C(=C/N3CCOCC3)C(=O)O2)cc1 | -6 | -1 | 3 | -3 | -5 | 6.5* | 7.6*
COc1cc(C(=O)NC(C)c2ccc(-n3ccnc3)cc2)cc(OC)c1C (centres undefined) | -8 | 5 | 0 | 5 | -3 | 1 | .
C=CCN1[C@H](C)COc2cc(N3CCCC3)ccc2S1(=O)=O | 3 | . | . | 4 | . | . | .
C(=C\c1ccccc1)/C=N/Nc1nncc(-c2ccccc2)n1 | -3 | 11 | -4 | 18 | . | 43* | 1
N#Cc1cccc(S(=O)(=O)NCCOc2ccccc2F)c1 | 4 | 3 | -9 | -4 | -3 | -1 | .
COc1cc(/C=N/NC(=O)c2cccc(NC(=O)c3ccccc3C)c2)ccc1O | 1 | 6 | -2 | -1 | -1 | 1 | .
CC1CCN(C2=NC(=O)/C(=C/c3cccc(O)c3)S2)CC1 | -1 | 3 | 8 | -15 | -2 | 4.7* | 2
COC(=O)c1cc2c(c3c4cc(C)ccc4n(S(=O)(=O)c4ccc(C)cc4)c13)C(=O)N(Cc1ccc(C(F)(F)F)cc1)C2 | 11 | -23 | 1 | 6 | . | 0 | .
CC(C)(C)OC(=O)[C@H](Cc1ccccc1)NC(=O)c1nc[nH]c1C(=O)N[C@@H](Cc1ccccc1)C(=O)OC(C)(C)C | -5 | -8 | -3 | -9 | -5 | 1 | .
C=CCC12C=C(OC)C(=O)C(C1=O)C1c3ccccc3CC12 (centres undefined) | 0 | . | . | -4 | . | . | .
Cc1ccccc1N=C1c2ccccc2C(=O)C1[N+](=O)[O-] (centres undefined) | -1 | -5 | -18 | 4 | -2 | 5.8* | 4
O=C(CCl)NCCN1C(=O)S/C(=C\c2cccnc2)C1=O | . | -2 | 3 | 6 | -9 | 3 | .
COc1ccc(C(=O)N/C(=C\c2cccc3ccccc23)C(=O)NCCc2c[nH]c3ccccc23)cc1OC | 9 | -12 | 12 | -53 | -1 | 5.0* | 1
O=C(N/N=C/c1ccc[nH]1)c1cccc(Br)c1 | -5 | -2 | 5 | -4 | -1 | 4.7* | 4
SMILES | Rev-erbA mod | ARFGAP1 inh | ASAP1 GAP inh | sPLA2-III inh | MsrA act | MsrA inhibitor | MsrA inh confirm
CC[C@H](CCCc1ccc(OC)cc1)CCC(=O)N(c1ccccc1)c1ccccc1 | -3 | . | . | -6 | . | . | .
COC(=O)[C@@]12CCCCC3=C1N(CCC3)C(=O)[C@H]2CC(=O)NCc1ccc(C)o1 | 3 | . | . | 0 | . | . | .
COc1ccc(CNC(=O)c2ccc(=O)oc2)cc1OC | -3 | 13 | 0 | 2 | -7 | 9.9* | 8.7*
O=C(Nc1ccc(-c2nc3ccccc3s2)cc1)C1=COCCO1 | 9 | -9 | -9 | 11 | -1 | 1 | .
Cc1ccccc1Nc1c(N)c(=O)oc2ccccc12 | -3 | 15 | 10 | -1 | 2 | 6.1* | 7.8*
COCC(C)NC(=O)CCSc1nc(-c2ccc(OC)cc2)cc(C(F)(F)F)n1 (centres undefined) | -2 | 8 | 4 | 11 | 3 | 5.0* | 2
CCOC(=O)/C(C#N)=C/Nc1ccccc1NS(=O)(=O)c1ccc(C)c(C)c1 | 2 | 4 | -5 | -5 | -3 | 0 | .
Cc1n[nH]c(=S)n1-c1cccc(Cl)c1 | -1 | -1 | 11 | 8 | 6 | 2 | .
C[C@@H](CO)N(Cc1cn(Cc2ccccc2)nn1)S(=O)(=O)c1ccc(F)cc1Br | 6 | . | . | 9 | . | . | .
Nc1ccc(-c2nc3c(Cl)c(N)ccc3[nH]2)cc1 | -5 | -6 | 8 | 8 | -10 | 5.3* | 4
FC(F)(F)c1ccccc1C(C#Cc1ccccc1)NCc1ccc2c(c1)OCO2 (centres undefined) | 2 | . | . | 3 | . | . | .
CCN(CC)C(=O)CC[C@@H]1CC[C@]2(CCCN(Cc3cccc4ccccc34)C2)O1 | 0 | . | . | -5 | . | . | .
CC(=O)OC(=C(OC(C)=O)c1ccccc1)c1ccccc1 | 0 | 0 | 2 | 4 | -2 | 5.8* | 6.0*
Cc1ccc(C(=O)N/N=C\c2cccn2C)cn1 | 1 | 6 | -6 | 5 | -11 | 7.8* | 4.7*
NC(=O)c1c(NC(=O)c2cccnc2)sc2c1CCCC2 | -8 | 8 | -5 | 8 | -15 | 2 | .
C[n+]1ccccc1/C=C/c1ccc(C#N)cc1 | -4 | 7 | -5 | 11 | -2 | 6.5* | 5.6*
CC(=O)c1ccc(N2CCN(S(=O)(=O)c3cccc4nsnc34)CC2)cc1 | -1 | 9 | 3 | 10 | -12 | 4.7* | 2
COCCN(C(=O)COC(=O)c1ccc(Br)o1)c1c(N)n(Cc2ccccc2)c(=O)[nH]c1=O | -1 | 10 | 13 | 12 | -5 | 3 | .
CCOC(=O)/C(C#N)=C/Nc1ccccc1NS(=O)(=O)c1cccc(C(C)=O)c1 | -3 | -5 | 3 | -8 | -3 | 6.0* | 3
O=C1NC(=S)N/C1=C\c1ccccc1OCc1ccc(C(=O)O)cc1 | 1 | 6 | 17 | -10 | -2 | 6.4* | 3
CC(=O)Nc1cc(-c2ccccc2N(C)C)cn2c(-c3cccc(C(F)(F)F)c3)cnc12 | 7 | 3 | -12 | -49 | 0 | 1 | .
O=C(Nc1cccc(C(=O)O)c1)/C(=C\c1ccc2c(c1)OCO2)NC(=O)c1ccc(Br)cc1 | -2 | -1 | 3 | -8 | -19 | 6.1* | 2
CC(C)[C@H](NC(=O)[C@H](C)NC(=O)OC(C)(C)C)C(=O)N1CCC2CCN(Cc3ccccc3)CC21 (some centres undefined) | -2 | 16 | 10 | 12 | . | 0 | .
CCN1CCCC1CNC(=O)Cn1nc(C)n2c(cc3cc(F)ccc32)c1=O (centres undefined) | 2 | 9 | 12 | 8 | -8 | 25* | 0
CC1C(=O)NN=C1C(=O)N/N=C\C(Br)=C\c1ccccc1 (centres undefined) | 11 | 2 | 1 | -9 | -6 | 5.7* | 4

Source: PubChem
